Rows were chosen to be rich in hits. Some 1.5% of all compounds tested hit in one or more screens of this group.
PKA-R2B act – activates the human PKA-R2B holoenzyme complex. P22694+P31323. PKA-R2B holoenzyme dissociation, Cy5-IP20 fluorescence polarization; R2B truncated from residue 108, S112A mutant; 0% DMSO only, 100% 113 µM cGMP. activation, % at 11.4 µM. 0.079% of 340,000 active. AID 504700;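 active means activation above a cutoff set at the mean over all compounds plus 3 SD, cut at about 18% in these data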;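 further: higher means more holoenzyme dissociation and a rise in polarization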
Target sequence (P31323 whole entry, looked up, other chains not shown, the tested form may be a part): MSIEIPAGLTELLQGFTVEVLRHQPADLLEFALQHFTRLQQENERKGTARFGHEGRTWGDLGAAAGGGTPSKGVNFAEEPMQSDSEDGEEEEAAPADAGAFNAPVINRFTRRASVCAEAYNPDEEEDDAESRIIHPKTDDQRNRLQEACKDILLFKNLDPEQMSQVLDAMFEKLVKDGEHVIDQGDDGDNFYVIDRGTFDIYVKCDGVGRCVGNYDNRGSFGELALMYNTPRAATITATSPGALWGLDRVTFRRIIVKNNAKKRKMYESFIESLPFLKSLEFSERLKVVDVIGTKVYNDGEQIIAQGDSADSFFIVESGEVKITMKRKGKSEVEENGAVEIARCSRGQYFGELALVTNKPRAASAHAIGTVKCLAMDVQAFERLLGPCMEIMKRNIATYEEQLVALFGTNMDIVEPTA
CRFBP-R2 block – antagonists of CRF-binding protein/CRF-R2 receptor complex; inhibition, % at 11.8 µM; AID 588475; HEK293 CRF-R2/CRF-BP, CRF-induced calcium fluorescence; 0.59% of 350,000 active;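 active means inhibition of the ligand-induced calcium signal above about 50% at the single tested concentration, limit read from the data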
S100A4 MyoIIA – blocks human S100A4 binding to myosin IIA peptide; S100A4/TAMRA-MyoIIA peptide fluorescence polarization; inhibition, % at 10.7 µM; AID 652163; 0.14% of 360,000 active;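 active means mean inhibition of at least 70% across replicates, with every replicate also reaching that level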
Target sequence (P26447 whole entry, looked up): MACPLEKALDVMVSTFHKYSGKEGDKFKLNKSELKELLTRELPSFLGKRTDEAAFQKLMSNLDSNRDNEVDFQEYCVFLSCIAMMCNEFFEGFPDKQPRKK
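assay system = human S100A4 monomer with TAMRA-labelled myosin IIA peptide | also added = labelled myosin peptide probe, 5 nM | incubation = 5 min between mix addition and reading | control set = DMSO and TFP controls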
SIRT5 inh – sirtuin-5 (human) deacylase inhibition. Q9NXA8. Purified SirT5, succinyl-peptide AMC, trypsin-coupled fluorescence. inhibition, % at 15 µM. 1.1% of 330,000 active. AID 652115; in the data active means inhibition above about 15%
PKA-R1A act – activates the PKA-R1A holoenzyme complex; PKA-R1A dissociation, Cy5-IP20 fluorescence polarization; scaled: DMSO 0%, 113 µM cGMP 100%; activation, % at 11.4 µM; 0.083% of 340,000 active; AID 504707;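 active means percent activation above the mean of all tested compounds plus 3 SD, cut at about 19% in these data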;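 further: higher means more PKAc released from R1A so a rise in polarization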
* marks the source's active call; other numbers are inactive results; nt = no result given; ! = a repeat was not active.

SMILES | PKA-R2B act | CRFBP-R2 block | S100A4 MyoIIA | SIRT5 inh | PKA-R1A act
COc1ccc(/C=N/NC(=O)c2ccco2)cc1Cn1nc(C)cc1C | -2 | -4 | -9 | 34* | -2
Cc1ccc(C(C(=O)NC(C)(C)C)N(C(=O)CCC(=O)Nc2ccccn2)c2ccccc2F)cc1 (stereo not drawn) | -3 | -8 | -1 | 19* | 2
Cc1ccc([C@H]2C[C@H](O)[C@@H](n3cc(COC(=O)c4ccccc4)nn3)CN2C(=O)c2cccs2)cc1 | -3 | -12 | 6 | 17* | -4
C[C@@H]1CN([C@H](C)CO)C(=O)c2cc(NC(=O)CCC(F)(F)F)ccc2O[C@@H](C)CCCCO[C@@H]1CN(C)Cc1ccc(Cl)c(Cl)c1 | nt | nt | 4 | 13 | nt
COc1ccccc1C(=O)Nc1ccc2c(c1)C(=O)N(C)[C@@H]1CC[C@@H](CC(=O)NCCc3ccncc3)O[C@@H]1CO2 | nt | nt | nt | -6 | nt
COC(=O)CSc1nnc(SCc2ccc(OC)cc2)s1 | 2 | 18 | nt | nt | 1
CN1c2ccc(-c3ccccc3)cc2[C@@H]2[C@@H](CCN2C(=O)c2ccccn2)[C@H]1CO | nt | nt | 8 | -7 | nt
Cc1ccc(S(=O)(=O)/N=C2/NC(=O)/C(=C/c3ccccc3)S2)cc1 | -5 | 115* | -3 | 2 | 3
Nc1nnc(SCc2ccc(F)cc2Cl)s1 | 1 | 58* | 2 | 0 | -7
O=C(N/N=C/c1cc(Cl)cc([N+](=O)[O-])c1O)NC12CC3CC(CC(C3)C1)C2 | -4 | 53* | 0 | 4 | -13
CCOc1ccc(C(=O)NC2CCCCCCC2)cc1 | 10 | 7 | 7 | -4 | -6
CCOC(=O)/C(=C\C=C\N1CCOCC1)C(C)=O | 0 | -4 | -2 | 16* | 0
O=C(Nc1cccc2[nH]ncc12)c1ccc(F)cc1 | -3 | 25 | nt | nt | 19*
O=C(O)C1CSC(c2ccco2)N1 (stereo not drawn) | 4 | -3 | 2 | 16* | -6
COc1cc(/C=C2\SC(=O)N(c3ccccc3Cl)C2=O)cc([N+](=O)[O-])c1O | -7 | 88* | -2 | 1 | -6
COc1ccc(NC(=O)Nc2ccc3c(c2)C(=O)N([C@@H](C)CO)C[C@H](C)[C@@H](CN(C)S(=O)(=O)c2ccc(C)cc2)O3)cc1 | nt | nt | -57 | 2 | nt
CCN(CC)Cc1c(C(=O)N/N=C/c2ccc(C)o2)nnn1-c1nonc1N | -3 | -3 | -3 | 85* | -2
C[C@@H]1CN([C@@H](C)CO)C(=O)c2cc(NS(=O)(=O)c3ccc(F)cc3)ccc2O[C@@H](C)CCCCO[C@H]1CN(C)Cc1ccncc1 | nt | nt | 19 | 0 | nt
CC(=O)C1(O)CCC2C3CC(C)C4=CC(=O)C=CC4(C)C3(F)C(O)CC21C (stereo not drawn) | -5 | 79* | -1 | -2 | 4
CCOc1ccc(N2C(=O)C3ON(c4ccccc4)C(c4ccco4)C3C2=O)cc1 (stereo not drawn) | 8 | 4 | 2 | -1 | -2
COc1ccc(C(=O)Nc2ccnn2C2CCN(C(=O)CCC(F)(F)F)CC2)cc1 | -2 | -4 | 3 | -2 | 6
CC1=C/C(=N\NC(=S)NCc2ccccc2)CC1 | -3 | -7 | 0 | 18* | -9
COc1ccc(-c2cc(C(=O)N3CCN(c4ncccn4)CC3)c3ccccc3n2)cc1OC | 1 | -6 | 2 | 3 | 1
CC(C)NC(=O)Nc1ccc2c(c1)CC(=O)N([C@@H](C)CO)C[C@H](C)[C@H](CN(C)Cc1ccccc1)O2 | nt | nt | 13 | 1 | nt
COc1ccc(S(=O)(=O)N(C)C[C@H]2Oc3ccc(NC(=O)NC4CCCCC4)cc3C(=O)N([C@H](C)CO)C[C@@H]2C)cc1 | -10 | 5 | 1 | 20*! | 6
SMILES | PKA-R2B act | CRFBP-R2 block | S100A4 MyoIIA | SIRT5 inh | PKA-R1A act
CCCC#Cc1cnc2c(c1)C(=O)N([C@@H](C)CO)C[C@H](C)[C@@H](CN(C)C(=O)Nc1cccc(F)c1)O2 | nt | nt | 1 | 1 | nt
CCOc1ccc2cc(C#N)c(SCC(=O)N3CCC(C)CC3)nc2c1 | -2 | -17 | nt | nt | 3
COc1ccccc1-c1c(C)nn2c(N3CCCCCC3)cc(C)nc12 | 0 | 30 | -3 | 7 | 3
CC(C)NC(=O)N1C[C@@H]2[C@H](c3ccccc31)[C@@H](CO)N2C(=O)C1CCCC1 | nt | nt | 2 | 0 | nt
CC(C)NC(=O)N1[C@@H](CO)[C@@H](c2ccccc2)C12CN(C(=O)Cc1cccnc1)C2 | nt | nt | 125* | 1 | nt
CC(C)CC#Cc1ccc2c(c1)O[C@H](CN(C)C(=O)NC1CCCC1)[C@H](C)CN([C@H](C)CO)S2(=O)=O | nt | nt | 9 | 13* | nt
C[C@@H]1CCCCO[C@@H](CN(C)Cc2ccccc2)[C@H](C)CN([C@@H](C)CO)C(=O)c2cc(NC(=O)Nc3ccc(C(F)(F)F)cc3)ccc2O1 | nt | nt | -10 | 5 | nt
CCOc1ccc(-c2noc(CCCC(=O)NC3CCCC3)n2)cc1OC | 8 | 5 | 2 | 19* | 1
O=C(Nc1cc(C(F)(F)F)ccc1-n1cncn1)c1ccc(Cl)cc1 | -1 | 82* | nt | nt | 1
C[C@H](CO)N1C[C@H](C)[C@H](CN(C)C(=O)C2CCCCC2)OCCCC[C@H](C)Oc2ccc(NS(C)(=O)=O)cc2C1=O | nt | nt | -4 | -2 | nt
COCCNC(=O)c1cc2c(c(-c3cccc(-c4cccc(F)c4)c3)n1)[C@@H](CCO)N(S(=O)C(C)(C)C)C2 (stereo partly drawn) | nt | nt | 0 | -4 | nt
Nc1nccc(-c2ccc(-n3cnc4ccccc43)cc2)n1 | 4 | -3 | -4 | 21* | 3
COc1ccc(CN(C)CC(=O)Nc2c(C)cccc2C)c(OC)c1 | -6 | 3 | 1 | 0 | -1
O=C(O)C1=C[C@H](c2coc3ccccc3c2=O)C[C@H](OCCCCO)O1 | -9 | 6 | 9 | 16*! | -4
COCC#Cc1cnc2c(c1)C(=O)N([C@@H](C)CO)C[C@H](C)[C@H](CN(C)C(=O)Nc1ccccc1OC)O2 | nt | nt | -2 | 1 | nt
C[C@@H]1CN([C@H](C)CO)C(=O)c2cc(NS(=O)(=O)c3ccccc3)ccc2O[C@@H](C)CCCCO[C@@H]1CN(C)Cc1ccc(C(F)(F)F)cc1 | nt | nt | -2 | 0 | nt
CCS(=O)(=O)N[C@H]1C=C[C@H](CC(=O)Nc2ccccc2)O[C@H]1CO | nt | nt | -5 | nt | nt
CCCC#Cc1ccc([C@H]2[C@H](CO)N3CCCCN(S(=O)(=O)Cc4ccccc4)C[C@@H]23)cc1 | nt | nt | 4 | 4 | nt
Cc1ccc(S(=O)(=O)Nc2ccc3c(c2)C(=O)N([C@@H](C)CO)C[C@H](C)[C@@H](CN(C)C(=O)Nc2ccccc2)OCCCC[C@H](C)O3)cc1 | nt | nt | -13 | 17* | nt
CCCC(=O)OCCNc1cc(Sc2nc3ccccc3[nH]2)c2nonc2c1[N+](=O)[O-] | -7 | 91* | nt | nt | 4

Screens from PubChem.
